Data: publication PMC5709104 (Haematologica, 2017)
pIC50: −log10 of the molar value. “Also recorded” adds a separate entry of the source.

Experiments:
MOLM13 cells [1] = experiment: Viable cell number and apoptosis by flow cytometry; type: cell-based, human
Method in brief: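 Viable cell number and apoptosis in MOLM13 cells measured by flow cytometry. Single-agent runs used vehicle (0.1% DMSO) or varying doses of test compound for 48 h or 72 h. Combination runs used vehicle (0.2% DMSO), 1 μM cytarabine, test compound (10 or 50 nM) or both, for 48 h. Student's t-test against cytarabine-treated cells.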

resistant cells = settings: cited from earlier work
AXL [2] = settings: cited from earlier work
[3] = system: refractory or relapse AML; settings: single agent; cited from earlier work
OCI-AML3 cells = experiment: Viable cell number and apoptosis by flow cytometry; type: cell-based; settings: varying doses, 48 hours, OCI-AML3 (FLT3 WT)
Method in brief: (§1)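 MV4;11 and OCI-AML3 cells incubated 48 h with vehicle (0.1% DMSO) or varying doses of test compound. Viable cell number and apoptosis measured by flow cytometry.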

HL60 = experiment: Reverse phase protein analysis; type: cell-based; settings: RPPA, 24 hours, FLT3 WT HL60
MV4;11 cells [4] = experiment: Viable cell number and apoptosis by flow cytometry; type: cell-based; settings: 10 nM, 48 hours
Method in brief: as §1

MOLM13 luc/gfp cells = experiment: Human AML murine xenograft model; type: in vivo, NSG mice
Method in brief: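 MOLM13 cells lentivirally transduced with firefly luciferase/copGFP, injected into NSG mice. Control feed for one week, then control feed or feed containing 0.004% (~6 mg/kg daily; N=5 per group) or 0.013% (~20 mg/kg daily; N=9 control, N=10 treated) test compound. Leukemic burden by weekly IVIS imaging. Sternum (BM) and liver from moribund mice examined by H&E.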

FLT3 = FLT3 (Homo sapiens, UniProt P36888); experiment: Cell-based tyrosine kinase inhibition assay; settings: recombinant kinase expressing Ba/F3 cells, 48 hr
MOLM13 cells [5] = experiment: Reverse phase protein analysis; type: cell-based, human; settings: RPPA, 10 nM, 50 nM or 100 nM, 24 hours, at least 2-fold
Cyclin B1 = experiment: Immunoblot analysis; type: cell-based; settings: 10 nM, 24 hours, MOLM13 and MV4;11
Method in brief: (§2)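 MOLM13 and MV4;11 cells incubated 24 h with vehicle or varying doses of test compound, then lysed. Total protein separated by SDS-PAGE and immunoblotted, with infrared imaging detection. Densitometry ratios taken to tubulin loading control, or to the total protein for phospho-proteins.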

MOLM13 cells [6] = experiment: DNA synthesis and cell cycle assay; type: cell-based, human; settings: 24 hours
Method in brief: (§3)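 MOLM13 and MV4;11 cells exposed to vehicle or varying doses of test compound for 24 h. Cell cycle status assessed by FX Cycle Violet DNA staining and DNA synthesis by EdU incorporation (Click-It EdU kit), both read by flow cytometry. Student's t-test against vehicle-treated cells.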

FLT3 phosphorylation = experiment: Immunoblot analysis; type: cell-based; settings: 10 nM
Method in brief: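 MOLM13 and MV4;11 cells exposed to vehicle or test compound, lysed, total protein resolved by SDS-PAGE, immunoblotted for FLT3 phosphorylation, with infrared imaging detection. Tubulin as loading control.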

HL60 cells = experiment: Viable cell number and apoptosis by flow cytometry; type: cell-based; settings: FLT3 WT HL60, data not shown
p38 phosphorylation = experiment: Immunoblot analysis; type: cell-based; settings: 24 hours, MOLM13; due to reduction of total p38
Method in brief: as §2

phosphorylation of S6 = experiment: Immunoblot analysis; type: cell-based; settings: 24 hours, MOLM13
Method in brief: as §2

AXL mRNA = experiment: qRT-PCR gene expression analysis; type: cell-based; settings: 24 hours
PLK1 = experiment: Immunoblot analysis; type: cell-based; settings: 50 nM or 100 nM, 24 hours, MOLM13 and MV4;11
Method in brief: as §2

RB phosphorylation = experiment: Immunoblot analysis; type: cell-based; settings: even at the lowest dose, 24 hours, MOLM13 and MV4;11
Method in brief: as §2

MOLM13 p53 shRNA cells = experiment: Viability and apoptosis by flow cytometry, p53 knockdown cells; type: cell-based, human; settings: 10 nM, 48 hours
Method in brief: (§4)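 MOLM13 cells carrying control shRNA (GFP target) or p53 shRNA incubated 48 h with varying doses of test compound. Viability and apoptosis measured by flow cytometry. p53 knockdown checked by immunoblot densitometry against tubulin. Student's t-test against GFP control.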

AXL [7] = experiment: Immunoblot analysis; type: cell-based; settings: even at the lowest dose, 24 hours, MOLM13 and MV4;11
Method in brief: as §2

[8] = system: MOLM13 cells in co-culture with MSC; experiment: In vitro co-culture system with MSC, viability by flow cytometry; type: cell-based, human; settings: 50 nM, 72 hours
Method in brief: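 MOLM13 cells grown in monoculture or co-cultured with bone marrow-derived mesenchymal stromal cells (patient-derived, IRB-approved). Treated 72 h with vehicle or test compound. Viable cells measured by flow cytometry.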

MV4;11 cells [9] = experiment: DNA synthesis and cell cycle assay; type: cell-based; settings: 24 hours
Method in brief: as §3

[10] = system: MOLM13, MV4:11, OCI-AML3, and HL60 cells; experiment: Trypan blue staining of cells collected for RPPA; type: cell-based; settings: all other cases (vehicle or ONO-7475, 24 hours; MOLM13, MV4:11, OCI-AML3, HL60)
ERK phosphorylation = experiment: Immunoblot analysis; type: cell-based; settings: 10 nM, 24 hours, MOLM13
Method in brief: as §2

MER = MER (Homo sapiens, UniProt Q12866); experiment: Cell-based tyrosine kinase inhibition assay; settings: recombinant kinase expressing Ba/F3 cells, 48 hr
MCL-1 = experiment: Immunoblot analysis; type: cell-based; settings: 24 hours
Method in brief: as §2

OCI-AML3 = experiment: Reverse phase protein analysis; type: cell-based; settings: RPPA, 24 hours, FLT3 WT OCI-AML3
CDK1 mRNA = experiment: qRT-PCR gene expression analysis; type: cell-based; settings: 10 nM, 24 hours, MOLM13 and MV4;11
Method in brief: (§5)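 MOLM13 and MV4;11 cells incubated 24 h with vehicle or varying doses of test compound. Total RNA extracted and reverse transcribed. PLK-1, CDK1 and CCNB1 transcripts quantified by TaqMan qRT-PCR and normalized to B2M.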

CCNB1 mRNA = experiment: qRT-PCR gene expression analysis; type: cell-based; settings: 10 nM, 24 hours, MOLM13 and MV4;11
Method in brief: as §5

CDK1 = experiment: Immunoblot analysis; type: cell-based; settings: 10 nM, 24 hours, MOLM13 and MV4;11
Method in brief: as §2

[11] = system: MOLM13 control shRNA (GFP) cells; experiment: Viability and apoptosis by flow cytometry, control shRNA cells; type: cell-based, human; settings: 10 nM, 48 hours
Method in brief: as §4

PLK-1 mRNA = experiment: qRT-PCR gene expression analysis; type: cell-based; settings: 24 hours; for reduction of PLK-1 mRNA relative to B2M: MOLM13
Method in brief: as §5

Chain of FLT3 (P36888 27-993): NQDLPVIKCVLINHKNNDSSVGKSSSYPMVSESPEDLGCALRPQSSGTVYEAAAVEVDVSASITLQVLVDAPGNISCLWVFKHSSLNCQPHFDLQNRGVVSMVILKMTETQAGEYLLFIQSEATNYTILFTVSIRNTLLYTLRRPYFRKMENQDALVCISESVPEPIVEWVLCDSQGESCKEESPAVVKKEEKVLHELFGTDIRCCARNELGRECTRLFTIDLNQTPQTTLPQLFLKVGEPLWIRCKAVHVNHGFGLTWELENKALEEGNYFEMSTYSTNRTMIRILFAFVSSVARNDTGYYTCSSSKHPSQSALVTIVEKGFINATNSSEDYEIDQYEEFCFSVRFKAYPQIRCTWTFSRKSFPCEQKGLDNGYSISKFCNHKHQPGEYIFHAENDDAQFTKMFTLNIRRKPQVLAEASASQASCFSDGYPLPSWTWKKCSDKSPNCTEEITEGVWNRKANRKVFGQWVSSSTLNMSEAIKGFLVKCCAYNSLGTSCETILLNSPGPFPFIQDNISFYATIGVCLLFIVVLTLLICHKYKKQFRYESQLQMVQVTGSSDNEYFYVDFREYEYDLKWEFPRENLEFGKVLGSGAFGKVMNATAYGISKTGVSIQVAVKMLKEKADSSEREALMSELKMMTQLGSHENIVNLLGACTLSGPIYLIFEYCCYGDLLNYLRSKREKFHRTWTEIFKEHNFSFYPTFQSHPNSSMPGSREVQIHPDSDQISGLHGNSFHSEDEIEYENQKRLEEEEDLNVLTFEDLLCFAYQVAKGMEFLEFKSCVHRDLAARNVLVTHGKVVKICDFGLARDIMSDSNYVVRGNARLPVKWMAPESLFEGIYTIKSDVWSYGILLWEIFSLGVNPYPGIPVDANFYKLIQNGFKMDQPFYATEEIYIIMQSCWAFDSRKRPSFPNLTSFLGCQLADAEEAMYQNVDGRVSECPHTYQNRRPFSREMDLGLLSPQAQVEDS
Chain of MER (Q12866 21-999): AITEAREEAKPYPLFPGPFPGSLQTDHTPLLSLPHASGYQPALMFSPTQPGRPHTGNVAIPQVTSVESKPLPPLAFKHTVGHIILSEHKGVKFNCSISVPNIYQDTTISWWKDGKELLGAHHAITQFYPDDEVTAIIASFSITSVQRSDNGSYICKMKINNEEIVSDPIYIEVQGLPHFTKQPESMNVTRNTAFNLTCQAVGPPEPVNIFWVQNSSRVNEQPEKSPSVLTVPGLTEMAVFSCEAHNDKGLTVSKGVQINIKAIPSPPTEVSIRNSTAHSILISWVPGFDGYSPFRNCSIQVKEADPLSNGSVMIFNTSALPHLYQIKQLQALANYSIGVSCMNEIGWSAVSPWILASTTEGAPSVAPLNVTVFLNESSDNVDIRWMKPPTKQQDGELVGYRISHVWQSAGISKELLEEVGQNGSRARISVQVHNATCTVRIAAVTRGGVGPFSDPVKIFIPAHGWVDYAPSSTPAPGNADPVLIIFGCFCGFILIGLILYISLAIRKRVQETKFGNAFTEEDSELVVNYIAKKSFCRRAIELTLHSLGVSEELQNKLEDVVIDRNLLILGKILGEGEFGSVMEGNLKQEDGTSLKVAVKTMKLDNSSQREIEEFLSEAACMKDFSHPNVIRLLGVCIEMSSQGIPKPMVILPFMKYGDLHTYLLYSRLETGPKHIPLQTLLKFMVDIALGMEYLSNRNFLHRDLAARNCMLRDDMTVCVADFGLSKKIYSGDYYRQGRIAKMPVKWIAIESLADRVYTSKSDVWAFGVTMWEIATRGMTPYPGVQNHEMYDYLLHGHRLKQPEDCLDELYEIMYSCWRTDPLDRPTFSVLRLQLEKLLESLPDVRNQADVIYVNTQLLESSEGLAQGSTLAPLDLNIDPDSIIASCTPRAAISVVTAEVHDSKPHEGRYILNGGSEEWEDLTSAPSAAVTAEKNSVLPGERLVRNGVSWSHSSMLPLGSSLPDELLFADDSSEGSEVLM

With `Nc1ccn([C@@H]2O[C@H](CO)[C@@H](O)[C@@H]2O)c(=O)n1` [AraC, Cytarabine, reference compound] the “viable cell numbers and apoptosis, single agent” value (MOLM13 cells [1]; 1 μM AraC alone, 48 hours, MOLM13) was “effective”.

For `Nc1nc(Nc2ccc3c(c2)CC[C@@H](N2CCCC2)CC3)nn1-c1cc2c(nn1)-c1ccccc1CCC2` [BGB324], the “sensitisation to a combination of decitabine and vorinostat” value (resistant cells) is listed as “could sensitize resistant cells”.

For `CCc1nc(C(N)=O)c(Nc2ccc(N3CCC(N4CCN(C)CC4)CC3)c(OC)c2)nc1NC1CCOCC1` [Gilteritinib, gilteritinib], the pIC50 (AXL [2]) is given as 9.15, the “patients achieving some response” value [3] is given as 40% and the “patients exhibiting inhibition of FLT3 phosphorylation” value [3] is given as 90%. The tolerability [3] was “well tolerated”.

In the case of `COc1cc2nccc(Oc3ccc(NC(=O)c4cc5c(n(-c6ccccc6)c4=O)CCCC5=O)nc3)c2cc1OC` [ONO-7475], the apoptosis (OCI-AML3 cells) was “did not induce apoptosis”, the viable cell number (OCI-AML3 cells) was “slightly reduced” and the “change (i.e., 2-fold) in the level of protein” value (HL60) was “no significant change”. For the same compound, the apoptosis (MOLM13 cells [1]; 10 nM, 48 hours, MOLM13) was “induced apoptosis”, the “reduction of cell viability” value (MOLM13 cells [1]; 10 nM, 48 hours, MOLM13) was greater than 50% and the cells becoming apoptotic (MOLM13 cells [1]; 10 nM, 72 hours, MOLM13) was greater than 70%. The viable cells (MOLM13 cells [1]; 10 nM, 72 hours, MOLM13 monoculture) was “nearly eliminated all viable MOLM13 cells”, the “viable cell numbers and apoptosis, single agent” value (MOLM13 cells [1]; ONO-7475 alone (10nM or 50 nM), 48 hours, MOLM13) was “effective” and the apoptosis (MV4;11 cells [4]) was “induced apoptosis”. The “reduction of cell viability” value (MV4;11 cells [4]) was greater than 50%, the “mice with reduced leukemic burden compared to control (IVIS imaging)” value (MOLM13 luc/gfp cells; 0.004% ONO-7475 feed, Day 14) was “three out of five” and the “leukemia infiltration in the liver (H&E)” value (MOLM13 luc/gfp cells; 0.013% ONO-7475 feed) was “little, if any, AML cells in the liver; also recorded: minimal presence of MOLM13 cells in the liver”. The pIC50 (FLT3) was 6.83, the “Proteins increased in MOLM13 cells by ONO-7475” value (MOLM13 cells [5]) was “H2AX (phospho; pS140)” and the “Cyclin B1 protein” value (Cyclin B1) was “potently suppressed”. For the same compound, the “suppression of DNA synthesis” value (MOLM13 cells [6]; 5 nM) was greater than 2 fold, the cell cycle status (MOLM13 cells [6]) was “potently induced G0/G1 arrest” and the p-FLT3 (FLT3 phosphorylation; MOLM13) was “greatly reduced”. The p-FLT3 (FLT3 phosphorylation; MV4;11) was “nearly eliminated”, the sensitivity to drug (HL60 cells) was “resistant” and the p38 phosphorylation (p38 phosphorylation) was “p38 phosphorylation was reduced”. The “phosphorylation of S6” value (phosphorylation of S6) was “inhibited the phosphorylation of S6”, the “increase of AXL mRNA relative to B2M” value (AXL mRNA; 10 nM, MOLM13 and MV4;11) was ~ 3.5 fold and the “increase of AXL mRNA relative to B2M” value (AXL mRNA; 50 nM, MOLM13) was greater than 6 fold. The “increase of AXL mRNA relative to B2M” value (AXL mRNA; 50 nM, MV4;11) was greater than 8 fold, the PLK1 protein (PLK1) was “Little, if any, PLK1 was detected” and the RB phosphorylation (RB phosphorylation) was “blocked RB phosphorylation”. For the same compound, the apoptosis (MOLM13 p53 shRNA cells) was ~ 20%, the reduction of viability (MOLM13 p53 shRNA cells) was greater than 70% and the AXL protein (AXL [7]) was “induced AXL”. The “protection of AML cells by MSC from the inhibitor” value [8] was “abrogated most of this effect”, the “suppression of DNA synthesis” value (MV4;11 cells [9]; 5 nM) was greater than 2 fold and the cell cycle status (MV4;11 cells [9]) was “potently induced G0/G1 arrest”. For the same compound, the “viable cells (Trypan blue)” value [10] was greater than 95%, the “reduction of ERK phosphorylation” value (ERK phosphorylation) was ~ 50% and the pIC50 (MER) was 9.00. For the same compound, the “suppression of MCL-1” value (MCL-1; 10 nM, MOLM13) was greater than 80%, the “reduction of MCL-1” value (MCL-1; 100 nM, MV4;11) was 50% and the “change (i.e., 2-fold) in the level of protein” value (OCI-AML3) was “no significant change”. The “reduction of CDK1 mRNA relative to B2M” value (CDK1 mRNA) was “at least 60%”, the “reduction of CCNB1 mRNA relative to B2M” value (CCNB1 mRNA) was “at least 60%” and the CDK1 protein (CDK1) was “potently suppressed”. For the same compound, the apoptosis [11] was “without inducing apoptosis”, the reduction of viability [11] was ~ 55% and the “suppression of PLK-1 mRNA compared with MOLM13” value (PLK-1 mRNA; 10 nM and 50 nM, MV4;11) was “more potently suppressed”. The “reduction of PLK-1 mRNA relative to B2M” value (PLK-1 mRNA; 10 nM) was ~ 60% and the “reduction of PLK-1 mRNA relative to B2M” value (PLK-1 mRNA; 50 nM) was ~ 80%.
